Measured values reported in ChEMBL document CHEMBL3112482, “Nonclassical antifolates, part 5. Benzodiazepine analogs as a new class of DHFR inhibitors: synthesis, antitumor testing and molecular modeling study” (Eur J Med Chem, 2014).

Experiments:
SK-OV-3 = experiment: Growth inhibition of human SKOV3 cells at 10 uM after 48 hrs; assay type: functional; settings: SK-OV-3, 48 h, read-out: GI
How it was run: (§1)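 NCI 60-cell-line disease-oriented human tumor panel, single-dose primary screen at 10 µM. Data given as mean-graph percent growth of treated cells, reported as percent growth inhibition (GI %).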

SNB-19 = experiment: Growth inhibition of human SNB19 cells at 10 uM after 48 hrs; assay type: functional; settings: SNB-19, 48 h, read-out: GI; how it was run: as §1
NCI-H23 = experiment: Growth inhibition of human NCI-H23 cells at 10 uM after 48 hrs; assay type: functional; settings: NCI-H23, 48 h, read-out: GI
How it was run: (§2)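 Single-dose primary screen in the NCI 60 human tumour cell line panel, run at the NCI facility. The panel covers nine subpanels: leukaemia, non-small cell lung, colon, CNS, melanoma, ovarian, renal, prostate and breast. Read-out was percent growth of treated cells, shown as a mean graph and reported as percent growth inhibition.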

CCRF-CEM = experiment: Growth inhibition of human CCRF-CEM cells at 10 uM after 48 hrs; assay type: functional; settings: read-out: GI; how it was run: as §2
NCI-H322M = experiment: Growth inhibition of human NCI-H322M cells at 10 uM after 48 hrs; assay type: functional; settings: read-out: GI; how it was run: as §2
[1] = Growth inhibition of human OVCAR4 cells at 10 uM after 48 hrs; assay type: functional; settings: OVCAR-4, 48 h, read-out: GI; how it was run: as §2
SK-MEL-28 = experiment: Growth inhibition of human SK-MEL-28 cells at 10 uM after 48 hrs; assay type: functional; settings: SK-MEL-28, 48 h, read-out: GI; how it was run: as §1
Dihydrofolate reductase = biological target: T1, Dihydrofolate reductase (Bos taurus, UniProt P00376); experiment: Inhibition of bovine liver DHFR measured for every 1 min of 10 mins
T1 sequence (P00376 whole entry): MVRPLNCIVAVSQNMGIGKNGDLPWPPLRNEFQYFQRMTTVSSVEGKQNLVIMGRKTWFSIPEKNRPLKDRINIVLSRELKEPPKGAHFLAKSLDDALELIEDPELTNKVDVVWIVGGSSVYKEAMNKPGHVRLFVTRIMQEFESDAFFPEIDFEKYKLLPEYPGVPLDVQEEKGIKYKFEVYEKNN

[2] = Cytotoxicity against human leukemia cells at 10 uM after 48 hrs; assay type: functional; settings: Leukemia cell
[3] = Growth inhibition of human NCI-ADR-RES cells at 10 uM after 48 hrs; assay type: functional; settings: read-out: GI; how it was run: as §2
[4] = Growth inhibition of human Hs 578T cells at 10 uM after 48 hrs; assay type: functional; settings: read-out: GI; how it was run: as §2
MDA-MB-231 = experiment: Growth inhibition of human MDA-MB-231 cells at 10 uM after 48 hrs; assay type: functional; settings: MDA-MB-231, 48 h, read-out: GI; how it was run: as §2
[5] = Growth inhibition of human EKVX cells at 10 uM after 48 hrs; assay type: functional; settings: read-out: GI; how it was run: as §2
SF-268 = experiment: Growth inhibition of human SF268 cells at 10 uM after 48 hrs; assay type: functional; settings: SF-268, 48 h, read-out: GI; how it was run: as §1
K562 = experiment: Growth inhibition of human K562 cells at 10 uM after 48 hrs; assay type: functional; settings: K562, 48 h, read-out: GI; how it was run: as §2
A498 = experiment: Growth inhibition of human A498 cells at 10 uM after 48 hrs; assay type: functional; settings: A498, 48 h, read-out: GI; how it was run: as §2
TK-10 = experiment: Growth inhibition of human TK10 cells at 10 uM after 48 hrs; assay type: functional; settings: TK-10, 48 h, read-out: GI; how it was run: as §1
SR = experiment: Growth inhibition of human SR cells at 10 uM after 48 hrs; assay type: functional; settings: read-out: GI; how it was run: as §1
MCF7 = experiment: Growth inhibition of human MCF7 cells at 10 uM after 48 hrs; assay type: functional; settings: MCF7, 48 h, read-out: GI; how it was run: as §2
[6] = Growth inhibition of human UO31 cells at 10 uM after 48 hrs; assay type: functional; settings: UO-31, 48 h, read-out: GI; how it was run: as §1
[7] = Growth inhibition of human OVCAR5 cells at 10 uM after 48 hrs; assay type: functional; settings: OVCAR-5, 48 h, read-out: GI; how it was run: as §2
T47D = experiment: Growth inhibition of human T47D cells at 10 uM after 48 hrs; assay type: functional; settings: read-out: GI; how it was run: as §1
PC-3 = experiment: Growth inhibition of human PC3 cells at 10 uM after 48 hrs; assay type: functional; settings: PC-3, 48 h, read-out: GI; how it was run: as §2
SNB-75 = experiment: Growth inhibition of human SNB75 cells at 10 uM after 48 hrs; assay type: functional; settings: SNB-75, 48 h, read-out: GI; how it was run: as §1
[8] = Growth inhibition of human SF539 cells at 10 uM after 48 hrs; assay type: functional; settings: SF-539, 48 h, read-out: GI; how it was run: as §1
SW-620 = experiment: Growth inhibition of human SW620 cells at 10 uM after 48 hrs; assay type: functional; settings: SW-620, 48 h, read-out: GI; how it was run: as §1
[9] = Growth inhibition of human UACC257 cells at 10 uM after 48 hrs; assay type: functional; settings: UACC-257, 48 h, read-out: GI; how it was run: as §1
DU-145 = experiment: Growth inhibition of human DU145 cells at 10 uM after 48 hrs; assay type: functional; settings: DU-145, 48 h, read-out: GI; how it was run: as §2
HL-60(TB) = experiment: Growth inhibition of human HL-60(TB) cells at 10 uM after 48 hrs; assay type: functional; settings: HL-60, 48 h, read-out: GI
How it was run: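 NCI 60-cell-line human tumour panel covering nine subpanels (leukaemia, non-small cell lung, colon, CNS, melanoma, ovarian, renal, prostate, breast), run at the NCI facility. Primary screen tested a single dose of each compound. Read-out was percent growth of treated cells versus untreated cells, reported from the mean graph as percentage growth inhibition.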

[10] = Growth inhibition of human HOP92 cells at 10 uM after 48 hrs; assay type: functional; settings: HOP-92, 48 h, read-out: GI; how it was run: as §2
CAKI-1 = experiment: Growth inhibition of human CAKI-1 cells at 10 uM after 48 hrs; assay type: functional; settings: CAKI-1, 48 h, read-out: GI; how it was run: as §2
786-0 = experiment: Growth inhibition of human 786-0 cells at 10 uM after 48 hrs; assay type: functional; settings: 786-0, 48 h, read-out: GI; how it was run: as §2

Row | Compound | inhibition of growth at 10 µM (SK-OV-3) | inhibition of growth at 10 µM (SNB-19) | inhibition of growth at 10 µM (NCI-H23) | inhibition of growth at 10 µM (CCRF-CEM) | inhibition of growth at 10 µM (NCI-H322M) | inhibition of growth at 10 µM [1] | inhibition of growth at 10 µM (SK-MEL-28) | IC50 (Dihydrofolate reductase) | GI50 [2] | LC50 [2] | TGI [2] | inhibition of growth at 10 µM [3] | inhibition of growth at 10 µM [4] | inhibition of growth at 10 µM (MDA-MB-231) | inhibition of growth at 10 µM [5] | inhibition of growth at 10 µM (SF-268) | inhibition of growth at 10 µM (K562) | inhibition of growth at 10 µM (TK-10) | inhibition of growth at 10 µM (SR) | inhibition of growth at 10 µM (MCF7) | other results
1 | COc1cc(/C=C2\CCCc3c2nc(N)nc3-c2cc(OC)c(OC)c(OC)c2)cc(OC)c1OC | 92.8% | 38.5% | 88.4% | 97.1% | < 30% | 73.1% | 75.1% | 21 µM | 1300 nM | > 100 µM | 36.5 µM | 96.1% | 63% | 71.1% | 44% | 84.9% | 93.6% | < 30% | 99% | 57% | inhibition of growth at 10 µM (A498): 99.5%; inhibition of growth at 10 µM [6]: 65.7%; inhibition of growth at 10 µM [7]: 93.2%; inhibition of growth at 10 µM (T47D): 72.5%; inhibition of growth at 10 µM (PC-3): 74.1%; inhibition of growth at 10 µM (SNB-75): 54.3%; inhibition of growth at 10 µM [8]: 74.1%
2 | COc1cc(/C=C2\CCCC3=C(c4cc(OC)c(OC)c(OC)c4)Nc4ccccc4N=C32)cc(OC)c1OC | 54.6% | 35.6% | 91.5% | 95.7% | < 30% | 66.5% | 70.6% | 0.09 µM | 1400 nM | > 100 µM | 5 µM | 94.1% | 46.8% | 75.9% | 40.2% | 74% | 94.7% | < 30% | 97.3% | 63.1% | inhibition of growth at 10 µM (SW-620): 94.3%; inhibition of growth at 10 µM [9]: 83.8%; inhibition of growth at 10 µM (DU-145): 95.1%; inhibition of growth at 10 µM [6]: 94.4%; inhibition of growth at 10 µM (HL-60(TB)): 98.5%; inhibition of growth at 10 µM [10]: < 30%; inhibition of growth at 10 µM [7]: 83.5%; inhibition of growth at 10 µM (T47D): 76.2%; inhibition of growth at 10 µM (CAKI-1): 93.5%; inhibition of growth at 10 µM (PC-3): 61.8%; inhibition of growth at 10 µM (SNB-75): 45.5%; inhibition of growth at 10 µM [8]: 64.9%; inhibition of growth at 10 µM (786-0): 98.2%
